Experimental findings from ChEMBL document CHEMBL1150797 (Antimicrob Agents Chemother, 2007) are described below.

The nature of data set [1]: Half life in tuberculosis patient at 750 mg, po coadministered with 450 mg, po rifampin. As to conditions: human, in vivo. The data set is classed as ADME, organism-based. Put shortly:
(§1)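 Plasma was sampled predose and at 1–12 h (nine points). Assay: spiked with internal standard, chloroform extraction, derivatization, HPLC-UV at 215 nm, LLOQ 0.05 mg/liter. Noncompartmental analysis: Cmax and Tmax observed, t1/2 = 0.693/β, AUC0-24 by linear-log trapezoid.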

Data set [2] in a line: Half life in tuberculosis patient at 750 mg, po coadministered with 600 mg, po rifampin. Type of data set: ADME, organism-based. As to conditions: human, in vivo. An outline of the steps: as §1
Data set [3] concerns Homo sapiens. The experiment in a line: Cmax in tuberculosis patient at 750 mg, po coadministered with 450 mg, po rifampin. The data set is classed as ADME, organism-based. The arrangement: dose 750 mg, route oral. As to conditions: in vivo. An outline of the steps:
as §1

Data set [4] is described as follows: AUC (0 to 24 hrs) in tuberculosis patient at 750 mg, po coadministered with 450 mg, po rifampin. The data set is classed as ADME, organism-based. As to conditions: human, plasma. The arrangement: dose 750 mg, time < 24 hr, route oral. Put shortly: as §1
The nature of data set [5]: AUC (0 to 24 hrs) in tuberculosis patient at 750 mg, po coadministered with 600 mg, po rifampin. Type of data set: ADME, organism-based. Also noted: time < 24 hr, dose 750 mg, route oral. As to conditions: human, plasma. Put shortly: as §1
Data set [6] in a line: Tmax in tuberculosis patient at 750 mg, po coadministered with 600 mg, po rifampin. The data set is classed as ADME, organism-based. As to conditions: human, in vivo. Put shortly: as §1
A short description of data set [7]: Tmax in tuberculosis patient at 750 mg, po coadministered with 450 mg, po rifampin. As to conditions: human, in vivo. The data set is classed as ADME, organism-based. An outline of the steps: as §1
For data set [8], the system named is Homo sapiens. Put plainly: Cmax in tuberculosis patient at 750 mg, po coadministered with 600 mg, po rifampin. The data set is classed as ADME, organism-based. The arrangement: dose 750 mg, route oral. As to conditions: in vivo. Put shortly:
as §1

Data set [9] is described as follows: Tmax in tuberculosis patient at 1500 mg, po coadministered with 600 mg, po rifampin. The data set is classed as ADME, organism-based. As to conditions: human, in vivo. Put shortly: (§2)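 Venous plasma was drawn predose and at 1, 1.5, 2, 2.5, 3, 4, 6 and 12 h. Assay: solid-phase extraction, HPLC-UV at 266 nm, LLOQ 0.1 mg/liter. Cmax and Tmax were observed values; noncompartmental analysis gave t1/2 as 0.693/β and AUC0-24 by linear-log trapezoid with C24 extrapolated.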

A short description of data set [10]: Half life in tuberculosis patient at 1500 mg, po coadministered with 450 mg, po rifampin. Type of data set: ADME, organism-based. As to conditions: human, in vivo. Put shortly: as §2
Data set [11] is described as follows: AUC (0 to 24 hrs) in tuberculosis patient at 1500 mg, po coadministered with 600 mg, po rifampin. Type of data set: ADME, organism-based. Also noted: dose 1500 mg, time < 24 hr, route oral. As to conditions: human, plasma. An outline of the steps: as §2
A short description of data set [12]: AUC (0 to 24 hrs) in tuberculosis patient at 1500 mg, po coadministered with 450 mg, po rifampin. The data set is classed as ADME, organism-based. Also noted: time < 24 hr, dose 1500 mg, route oral. As to conditions: human, plasma. Put shortly:
as §2

Data set [13] is described as follows: Tmax in tuberculosis patient at 1500 mg, po coadministered with 450 mg, po rifampin. The data set is classed as ADME, organism-based. As to conditions: human, in vivo. An outline of the steps:
as §2

Data set [14] can be described thus: Half life in tuberculosis patient at 1500 mg, po coadministered with 600 mg, po rifampin. The data set is classed as ADME, organism-based. As to conditions: human, in vivo. An outline of the steps:
as §2

Data set [15] can be described thus: Cmax in tuberculosis patient at 1500 mg, po coadministered with 450 mg, po rifampin. As to conditions: human, in vivo. Type of data set: ADME, organism-based. The arrangement: dose 1500 mg, route oral. An outline of the steps: as §2
Data set [16] is described as follows: Cmax in tuberculosis patient at 1500 mg, po coadministered with 600 mg, po rifampin. As to conditions: human, in vivo. Also noted: dose 1500 mg, route oral. The data set is classed as ADME, organism-based. An outline of the steps:
as §2

The nature of data set [17]: Cmax in human tuberculosis patient at 600 mg, po. As to conditions: in vivo.
Data set [18] in a line: Apparent volume of distribution in tuberculosis patient at 600 mg, po. Type of data set: ADME, organism-based. As to conditions: human, in vivo, read-out: Vc/F.
A short description of data set [19]: clinical. As to conditions: human, plasma, po, 450 mg.
Data set [20] concerns Homo sapiens. The experiment in a line: Tmax in tuberculosis patient at 600 mg, po. The data set is classed as ADME, organism-based. As to conditions: in vivo.
Data set [21] in a line: Apparent clearance in tuberculosis patient at 450 mg, po. Type of data set: ADME, organism-based. As to conditions: human, in vivo.
Data set [22] concerns Homo sapiens. The experiment in a line: Tmax in tuberculosis patient assessed as desacetylrifampin level at 600 mg, po. Type of data set: ADME, organism-based. As to conditions: in vivo.
Data set [23] has as its system Homo sapiens. The experiment in a line: Tmax in tuberculosis patient assessed as desacetylrifampin level at 450 mg, po. The data set is classed as ADME, organism-based. As to conditions: in vivo.
A short description of data set [24]: Apparent volume of distribution in tuberculosis patient at 450 mg, po. The data set is classed as ADME, organism-based. As to conditions: human, in vivo, read-out: Vc/F.
Data set [25] can be described thus: Apparent clearance in tuberculosis patient at 600 mg, po. Type of data set: ADME, organism-based. As to conditions: human, in vivo.
Data set [26] can be described thus: Tmax in tuberculosis patient at 450 mg, po. As to conditions: human, in vivo. The data set is classed as ADME, organism-based.
Data set [27] in a line: clinical. As to conditions: human, plasma, po, 600 mg.

The term half-life denotes the time in which the quantity being followed falls by half. A word on the AUC(0-t): it is exposure summed from dosing to a finite time, without extrapolation to infinity. Usually Tmax stands for the time from dosing to the highest level. Consider `CC[C@@H](CO)NCCN[C@@H](CC)CO` [ETHAMBUTOL], for which the half-life in data set [1] was 4.2 h; in data set [2], 4.6 h. Further, the Cmax in the data set on Homo sapiens [3] turned out to be 2.4 h; with Homo sapiens [8], 2.3 h. Moreover, the AUC(0-t) at 24 h in data set [4] was found to be 14400 ng·h/mL; in data set [5] it was 14700 ng·h/mL. For the same molecule, the Tmax in data set [6] and in data set [7] was 2.5 h each time.

With `NC(=O)c1cnccn1` [PYRAZINAMIDE], the Tmax turned out to be 2.5 h in [9] and 2.75 h in data set [13]. Besides, the half-life in [10] was 6.6 h; in data set [14] it was 6.9 h. The figures for the AUC(0-t) at 24 h in data set [11] and in [12] were 514000 ng·h/mL and 473000 ng·h/mL, respectively. Besides, the values for the Cmax in data set [15] and in data set [16] were 43800 ng/mL and 46000 ng/mL, respectively.

A word on the CL/F: it is clearance divided by bioavailability, as obtained after extravascular dosing. In [17], `CO[C@H]1/C=C/O[C@@]2(C)Oc3c(C)c(O)c4c(O)c(c(/C=N/N5CCN(C)CC5)c(O)c4c3C2=O)NC(=O)/C(C)=C\C=C\[C@H](C)[C@H](O)[C@@H](C)[C@@H](O)[C@@H](C)[C@H](OC(C)=O)[C@@H]1C` [RIFAMPIN] displayed a Cmax of 15600 ng/mL. Also, the Vd/F in data set [18] was 23.3 L; in [24], 25.3 L. The AUC(0-t) at 24 h in the data set “clinical [19]” was found to be 48500 ng·h/mL; in “clinical [27]”, 79700 ng·h/mL. The time of peak concentration (Tmax) is 1 h in the data set on Homo sapiens [20], 4 h in the data set on Homo sapiens [22], 4 h with Homo sapiens [23] and 2 h in [26]. For the same molecule, the apparent clearance (CL/F) is 153 mL/min in [21] and 125 mL/min in data set [25].
